{"source": "ChEMBL document CHEMBL4118027", "about": "“Preussilides A-F, Bicyclic Polyketides from the Endophytic Fungus Preussia similis with Antiproliferative Activity” (J Nat Prod, 2017)", "key": {"[1]": {"test_system": "MCF7", "experiment": "Cytotoxicity against human MCF7 cells assessed as reduction in cell viability after 5 days by MTT assay", "format": "functional, cell-based", "details": "MCF7, 120 h", "procedure,_shortened": "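MTT viability assay run over 5 days on a panel of eight lines (L929, KB3.1, A431, A549, SKOV-3, PC-3, MCF-7, U2OS). IC50 values were derived.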"}, "[2]": {"test_system": "Mucor plumbeus", "experiment": "Antifungal activity against Mucor plumbeus MUCL 49355 by serial dilution method", "format": "functional"}, "[3]": {"test_system": "Aspergillus fumigatus", "experiment": "Antifungal activity against Aspergillus fumigatus DSM 819 by serial dilution method", "format": "functional"}, "[4]": {"test_system": "Escherichia coli", "experiment": "Antibacterial activity against Escherichia coli DSM 498 by serial dilution method", "format": "functional, organism-based"}, "[5]": {"test_system": "Wickerhamomyces anomalus", "experiment": "Antifungal activity against Pichia anomala DSM 6766 by serial dilution method", "format": "functional, organism-based"}, "[6]": {"test_system": "Schizosaccharomyces pombe", "experiment": "Antifungal activity against Schizosaccharomyces pombe DSM 70572 by serial dilution method", "format": "functional, organism-based"}, "[7]": {"test_system": "Mucor hiemalis", "experiment": "Antifungal activity against Mucor hiemalis DSM 2656 by serial dilution method", "format": "functional, organism-based"}, "[8]": {"test_system": "Setaria italica", "experiment": "Phytotoxicity against Setaria italica assessed as inhibition of seedling germination at 100 ug/disk", "format": "functional, organism-based"}, "[9]": {"test_system": "U2OS", "experiment": "Induction of morphological changes in human U2OS cells assessed as multipolar and duplicated spindle formation at 0.25 to 5 ug/ml after 24 hrs by DAPI staining based immunofluorescence microscopic method", "format": "functional, cell-based", "procedure,_shortened": "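U2OS in DMEM (4.5 g/L glucose, 10% FBS), 37 °C, 7% CO2, seeded 3 × 10^4/well on fibronectin-coated coverslips and adhered 16 h. Treated 24 h at 0.25, 0.5, 2.5, 5 or 10 μg/mL (diluted from 1 mg/mL DMSO stock), DMSO control. Fixed in 4% PFA/PBS 20 min; anti-α-tubulin (DM1A), phalloidin-Alexa 488 and DNA stain; immunofluorescence imaging.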"}, "[10]": {"test_system": "U2OS", "experiment": "Induction of nuclear fragmentation in human U2OS cells at 0.25 to 5 ug/ml after 24 hrs by DAPI staining based immunofluorescence microscopic method", "format": "functional, cell-based"}, "[11]": {"test_system": "U2OS", "experiment": "Cell cycle arrest in human U2OS cells assessed as accumulation at sub-G1 phase at 5 ug/ml after 18 hrs by propidium iodide staining based flow cytometry (reference value: 0.19%)", "format": "functional", "procedure,_shortened": "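U2OS were seeded at 7 × 10^5/well in six-well plates and exposed to 5 or 10 μg/mL for 18 h after spreading, with untreated and DMSO mock controls. Cells were trypsinized, fixed in 2% PFA/PBS, then in ice-cold methanol 30 min. Staining: anti-tubulin/anti-lamin antibodies plus RNase A and propidium iodide. Flow cytometry assigned G1, S, G2-M and sub-G1 by DNA content.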"}, "[12]": {"test_system": "U2OS", "experiment": "Induction of morphological changes in human U2OS cells at 0.25 to 5 ug/ml after 24 hrs by DAPI staining based immunofluorescence microscopic method"}, "[13]": {"test_system": "U2OS", "experiment": "Induction of apoptosis in human U2OS cells assessed as caspase-3/7 cleavage at 5 ug/ml after 18 hrs by caspase-3/7 green reagent based flow cytometry (reference value: 8.04%)"}}, "note": "Active and inactive are the calls of the source. No cut-off for these calls is given here.", "data": [{"smiles": "CC(=O)CC1=C(C)C=C2C[C@@H](C)C(=O)[C@@H](C)[C@@H]2[C@H]1/C=C(C)/C=C(C)/C=C/C(=O)O", "values": [{"measurement": "IC50", "setting": "[1]", "result": 7.3, "unit": "µM"}, {"measurement": "MIC", "setting": "[2]", "result": 37.5, "unit": "µg/mL"}, {"measurement": "MIC", "setting": "[3]", "result": 8.3, "unit": "µg/mL"}, {"measurement": "Activity", "setting": "[4]", "result": "inactive"}, {"measurement": "Activity", "setting": "[5]", "result": "inactive"}, {"measurement": "Activity", "setting": "[6]", "result": "inactive"}, {"measurement": "Activity", "setting": "[7]", "result": "inactive"}, {"measurement": "Activity", "setting": "[8]", "result": "inactive"}, {"measurement": "Activity", "setting": "[9]", "result": "Active"}, {"measurement": "Activity", "setting": "[10]", "result": "Active"}, {"measurement": "Activity", "setting": "[11]", "result": 1.14, "unit": "%"}, {"measurement": "Activity", "setting": "[12]", "result": "Active"}, {"measurement": "Activity", "setting": "[13]", "result": 3.45, "unit": "%"}]}]}
